# Measurements: PMC5084670 (Cancer Science, 2016)
# Assay: Phase I dose-escalation study: safety, adverse events
# Type: in vivo, human
# In short: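 Oral test compound was given once daily in 28-day cycles after a 7-day single-dose run-in, in Japanese and Hong Kong/Taiwan groups escalated separately. Toxicity was graded by CTCAE v3.0 using laboratory tests, physical examination, vital signs, weight and periodic ECG. DLTs were grade 3–4 events over the run-in plus cycle 1. MTD was set by an adaptive Bayesian logistic regression model with overdose control.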
# [1] = group 2, 400 mg q.d. (n = 12), All grades
# [2] = group 2, 400 mg q.d. (n = 12), Grade 3
# [3] = group 2, 400 mg q.d. (n = 12), Grade 4
# [4] = group 2, 600 mg q.d. (n = 8), All grades
# [5] = group 2, 600 mg q.d. (n = 8), Grade 3
# [6] = group 2, 600 mg q.d. (n = 8), Grade 4
# [7] = group 2, 800 mg q.d. (n = 4), All grades
# [8] = group 2, 800 mg q.d. (n = 4), Grade 3
# [9] = group 2, 800 mg q.d. (n = 4), Grade 4
# [10] = group 2, All patients (n = 24), All grades
# [11] = group 2, All patients (n = 24), Grade 3
# [12] = group 2, All patients (n = 24), Grade 4
structure (smiles),measurement,setting,value
Cc1c(C(=O)Nc2ccc(N3C[C@@H](C)O[C@@H](C)C3)nc2)cccc1-c1ccc(OC(F)(F)F)cc1 [Sonidegib],Dysgeusia (drug-related adverse event),[1],2 (17) n (%)
same,Fatigue (drug-related adverse event),[1],4 (33) n (%)
same,Hepatic function abnormal (drug-related adverse event),[1],2 (17) n (%)
same,Muscular weakness (drug-related adverse event),[1],0 (0) n (%)
same,Myalgia (drug-related adverse event),[1],2 (17) n (%)
same,Nausea (drug-related adverse event),[1],0 (0) n (%)
same,Pyrexia (drug-related adverse event),[1],0 (0) n (%)
same,Vomiting (drug-related adverse event),[1],0 (0) n (%)
same,Blood creatine kinase increased (drug-related adverse event),[2],1 (8) n (%)
same,Decreased appetite (drug-related adverse event),[2],0 (0) n (%)
same,Diarrhea (drug-related adverse event),[2],0 (0) n (%)
same,Dizziness (drug-related adverse event),[2],0 (0) n (%)
same,Dysgeusia (drug-related adverse event),[2],0 (0) n (%)
same,Fatigue (drug-related adverse event),[2],0 (0) n (%)
same,Hepatic function abnormal (drug-related adverse event),[2],0 (0) n (%)
same,Muscular weakness (drug-related adverse event),[2],0 (0) n (%)
same,Myalgia (drug-related adverse event),[2],0 (0) n (%)
same,Nausea (drug-related adverse event),[2],0 (0) n (%)
same,Pyrexia (drug-related adverse event),[2],0 (0) n (%)
same,Vomiting (drug-related adverse event),[2],0 (0) n (%)
same,Blood creatine kinase increased (drug-related adverse event),[3],1 (8) n (%)
same,Decreased appetite (drug-related adverse event),[3],0 (0) n (%)
same,Diarrhea (drug-related adverse event),[3],0 (0) n (%)
same,Dizziness (drug-related adverse event),[3],0 (0) n (%)
same,Dysgeusia (drug-related adverse event),[3],0 (0) n (%)
same,Fatigue (drug-related adverse event),[3],0 (0) n (%)
same,Hepatic function abnormal (drug-related adverse event),[3],0 (0) n (%)
same,Muscular weakness (drug-related adverse event),[3],0 (0) n (%)
same,Myalgia (drug-related adverse event),[3],0 (0) n (%)
same,Nausea (drug-related adverse event),[3],0 (0) n (%)
same,Pyrexia (drug-related adverse event),[3],0 (0) n (%)
same,Vomiting (drug-related adverse event),[3],0 (0) n (%)
same,Blood creatine kinase increased (drug-related adverse event),[4],3 (38) n (%)
same,Decreased appetite (drug-related adverse event),[4],3 (38) n (%)
same,Diarrhea (drug-related adverse event),[4],1 (13) n (%)
same,Dizziness (drug-related adverse event),[4],1 (13) n (%)
same,Dysgeusia (drug-related adverse event),[4],3 (38) n (%)
same,Fatigue (drug-related adverse event),[4],1 (13) n (%)
same,Hepatic function abnormal (drug-related adverse event),[4],2 (25) n (%)
same,Muscular weakness (drug-related adverse event),[4],1 (13) n (%)
same,Myalgia (drug-related adverse event),[4],3 (38) n (%)
same,Nausea (drug-related adverse event),[4],3 (38) n (%)
same,Pyrexia (drug-related adverse event),[4],1 (13) n (%)
same,Vomiting (drug-related adverse event),[4],2 (25) n (%)
same,Blood creatine kinase increased (drug-related adverse event),[5],0 (0) n (%)
same,Decreased appetite (drug-related adverse event),[5],0 (0) n (%)
same,Diarrhea (drug-related adverse event),[5],0 (0) n (%)
same,Dizziness (drug-related adverse event),[5],0 (0) n (%)
same,Dysgeusia (drug-related adverse event),[5],0 (0) n (%)
same,Fatigue (drug-related adverse event),[5],0 (0) n (%)
same,Hepatic function abnormal (drug-related adverse event),[5],1 (13) n (%)
same,Muscular weakness (drug-related adverse event),[5],0 (0) n (%)
same,Myalgia (drug-related adverse event),[5],1 (13) n (%)
same,Nausea (drug-related adverse event),[5],0 (0) n (%)
same,Pyrexia (drug-related adverse event),[5],0 (0) n (%)
same,Vomiting (drug-related adverse event),[5],0 (0) n (%)
same,Blood creatine kinase increased (drug-related adverse event),[6],1 (13) n (%)
same,Decreased appetite (drug-related adverse event),[6],0 (0) n (%)
same,Diarrhea (drug-related adverse event),[6],0 (0) n (%)
same,Dizziness (drug-related adverse event),[6],0 (0) n (%)
same,Dysgeusia (drug-related adverse event),[6],0 (0) n (%)
same,Fatigue (drug-related adverse event),[6],0 (0) n (%)
same,Hepatic function abnormal (drug-related adverse event),[6],0 (0) n (%)
same,Muscular weakness (drug-related adverse event),[6],0 (0) n (%)
same,Myalgia (drug-related adverse event),[6],0 (0) n (%)
same,Nausea (drug-related adverse event),[6],0 (0) n (%)
same,Pyrexia (drug-related adverse event),[6],0 (0) n (%)
same,Vomiting (drug-related adverse event),[6],0 (0) n (%)
same,DLT in cycle 1 (creatine kinase elevation),"group 2, 800 mg",single DLT
same,Blood creatine kinase increased (drug-related adverse event),[7],3 (75) n (%)
same,Decreased appetite (drug-related adverse event),[7],2 (50) n (%)
same,Diarrhea (drug-related adverse event),[7],1 (25) n (%)
same,Dizziness (drug-related adverse event),[7],1 (25) n (%)
same,Dysgeusia (drug-related adverse event),[7],1 (25) n (%)
same,Fatigue (drug-related adverse event),[7],3 (75) n (%)
same,Hepatic function abnormal (drug-related adverse event),[7],3 (75) n (%)
same,Muscular weakness (drug-related adverse event),[7],3 (75) n (%)
same,Myalgia (drug-related adverse event),[7],3 (75) n (%)
same,Nausea (drug-related adverse event),[7],2 (50) n (%)
same,Pyrexia (drug-related adverse event),[7],1 (25) n (%)
same,Vomiting (drug-related adverse event),[7],1 (25) n (%)
same,Blood creatine kinase increased (drug-related adverse event),[8],0 (0) n (%)
same,Decreased appetite (drug-related adverse event),[8],1 (25) n (%)
same,Diarrhea (drug-related adverse event),[8],0 (0) n (%)
same,Dizziness (drug-related adverse event),[8],0 (0) n (%)
same,Dysgeusia (drug-related adverse event),[8],0 (0) n (%)
same,Fatigue (drug-related adverse event),[8],2 (50) n (%)
same,Hepatic function abnormal (drug-related adverse event),[8],2 (50) n (%)
same,Muscular weakness (drug-related adverse event),[8],2 (50) n (%)
same,Myalgia (drug-related adverse event),[8],1 (25) n (%)
same,Nausea (drug-related adverse event),[8],0 (0) n (%)
same,Pyrexia (drug-related adverse event),[8],0 (0) n (%)
same,Vomiting (drug-related adverse event),[8],0 (0) n (%)
same,Blood creatine kinase increased (drug-related adverse event),[9],2 (50) n (%)
same,Decreased appetite (drug-related adverse event),[9],0 (0) n (%)
same,Diarrhea (drug-related adverse event),[9],0 (0) n (%)
same,Dizziness (drug-related adverse event),[9],0 (0) n (%)
same,Dysgeusia (drug-related adverse event),[9],0 (0) n (%)
same,Fatigue (drug-related adverse event),[9],0 (0) n (%)
same,Hepatic function abnormal (drug-related adverse event),[9],0 (0) n (%)
same,Muscular weakness (drug-related adverse event),[9],0 (0) n (%)
same,Myalgia (drug-related adverse event),[9],0 (0) n (%)
same,Nausea (drug-related adverse event),[9],0 (0) n (%)
same,Pyrexia (drug-related adverse event),[9],0 (0) n (%)
same,Vomiting (drug-related adverse event),[9],0 (0) n (%)
same,Blood creatine kinase increased (drug-related adverse event),[10],12 (50) n (%)
same,Decreased appetite (drug-related adverse event),[10],5 (21) n (%)
same,Diarrhea (drug-related adverse event),[10],2 (8) n (%)
same,Dizziness (drug-related adverse event),[10],2 (8) n (%)
same,Dysgeusia (drug-related adverse event),[10],6 (25) n (%)
same,Fatigue (drug-related adverse event),[10],8 (33) n (%)
same,Hepatic function abnormal (drug-related adverse event),[10],7 (29) n (%)
same,Muscular weakness (drug-related adverse event),[10],4 (17) n (%)
same,Myalgia (drug-related adverse event),[10],8 (33) n (%)
same,Nausea (drug-related adverse event),[10],5 (21) n (%)
same,Pyrexia (drug-related adverse event),[10],2 (8) n (%)
same,Vomiting (drug-related adverse event),[10],3 (13) n (%)
same,Blood creatine kinase increased (drug-related adverse event),[11],1 (4) n (%)
same,Decreased appetite (drug-related adverse event),[11],1 (4) n (%)
same,Diarrhea (drug-related adverse event),[11],0 (0) n (%)
same,Dizziness (drug-related adverse event),[11],0 (0) n (%)
same,Dysgeusia (drug-related adverse event),[11],0 (0) n (%)
same,Fatigue (drug-related adverse event),[11],2 (8) n (%)
same,Hepatic function abnormal (drug-related adverse event),[11],3 (13) n (%)
same,Muscular weakness (drug-related adverse event),[11],2 (8) n (%)
same,Myalgia (drug-related adverse event),[11],2 (8) n (%)
same,Nausea (drug-related adverse event),[11],0 (0) n (%)
same,Pyrexia (drug-related adverse event),[11],0 (0) n (%)
same,Vomiting (drug-related adverse event),[11],0 (0) n (%)
same,Blood creatine kinase increased (drug-related adverse event),[12],4 (17) n (%)
same,Decreased appetite (drug-related adverse event),[12],0 (0) n (%)
same,Diarrhea (drug-related adverse event),[12],0 (0) n (%)
same,Dizziness (drug-related adverse event),[12],0 (0) n (%)
same,Dysgeusia (drug-related adverse event),[12],0 (0) n (%)
same,Fatigue (drug-related adverse event),[12],0 (0) n (%)
same,Hepatic function abnormal (drug-related adverse event),[12],0 (0) n (%)
same,Muscular weakness (drug-related adverse event),[12],0 (0) n (%)
same,Myalgia (drug-related adverse event),[12],0 (0) n (%)
same,Nausea (drug-related adverse event),[12],0 (0) n (%)
same,Pyrexia (drug-related adverse event),[12],0 (0) n (%)
same,Vomiting (drug-related adverse event),[12],0 (0) n (%)
same,Maximum tolerated dose (MTD),"group 2, Bayesian logistic regression model, all grade 3 or 4 blood CK elevation incidents",600 mg q.d.
same,Drug-related AE: abnormal hepatic function,"group 2, all doses",29%
same,Drug-related AE: fatigue,"group 2, all doses",33%
same,Drug-related AE: increase in CK levels,"group 2, all doses",50%
same,Drug-related AE: myalgia,"group 2, all doses",33%
same,Patients with at least one AE suspected to be related to sonidegib,"group 2, n = 18",75%
same,Patients with SAEs that led to drug discontinuation,in each group,four
same,Time to recovery of CK after interruption of drug,most cases,1 month
same,Renal impairment or renal failure,patients with grade 3 or 4 CK elevation and high blood myoglobin,no patients experienced renal impairment or renal failure
same,CK re-elevation after restart with a 200 mg dose,three patients at 400 mg interrupted for grade 3 CK elevation,not observed
